T cell HTS: T cell immune modulators affecting CD8 T cell-vesicle binding; 2C CD8+ T cell-vesicle binding, flow cytometry; active compounds read low; response (vesicle binding), % at 7 µM; actives 0.068% (n = 330,000);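 active = response, share of CD8 T cells binding vesicles, and their 90th percentile fluorescence all below set limits, cut at about 80% in these data, passing the limit was not always enough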;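 note: values below 100% mean blocked vesicle binding to the CD8+ T cells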
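System: murine 2C transgenic CD8+ T lymphocytes; also added: QL9-loaded Drosophila micro-vesicles; times: binding 1.5 h at 37 °C; measured by: flow cytometry, PE anti-B7-1 (FL2) versus Alexa647 anti-CD8 (FL8), PFA-fixed; control set: Peptide-free naked vesicles (low) and QL9 vesicles with 0.7% DMSO vehicle (high)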
GASC-1 inh: human JMJD2C demethylase inhibition; Q9H3R0; actives 0.069% (n = 330,000); GST-JMJD2C(1-420) H3K9me3 demethylation, DELFIA europium; inhibition, % at 2.35 µM; AID 2099;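 active = more than half of a compound's replicate wells show inhibition beyond 50%, single wells judged on their own value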;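 note: signal counts dimethyl H3K9 product captured on neutravidin plate; 0% = median of DMSO wells and 100% = 0.3 times that DMSO median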
Target sequence (Q9H3R0 1-420 limits assumed): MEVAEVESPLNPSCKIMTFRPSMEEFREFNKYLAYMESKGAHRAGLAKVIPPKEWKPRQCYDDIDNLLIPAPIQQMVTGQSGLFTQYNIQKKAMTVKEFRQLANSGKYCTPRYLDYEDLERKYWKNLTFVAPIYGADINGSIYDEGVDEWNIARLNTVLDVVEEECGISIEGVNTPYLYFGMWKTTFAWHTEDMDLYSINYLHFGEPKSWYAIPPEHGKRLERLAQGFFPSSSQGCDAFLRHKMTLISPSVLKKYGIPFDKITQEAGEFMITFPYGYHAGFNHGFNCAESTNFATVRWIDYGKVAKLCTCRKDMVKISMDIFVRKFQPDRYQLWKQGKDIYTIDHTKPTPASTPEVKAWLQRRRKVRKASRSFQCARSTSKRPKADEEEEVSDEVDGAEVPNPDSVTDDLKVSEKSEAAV
HIF activator: HIF pathway transcriptional activation. U2OS HRE-luciferase reporter, luminescence; normalized: DMSO 0%, desferrioxamine 100%. activation, % at 7.5 µM (by protocol). actives 0.32% (n = 300,000). AID 1910;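 active = mean activation of at least 10% of the iron chelator positive control signal, with at least half of replicates also reaching 10%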
SUMO Mot1 rescue: blocks SUMOylation pathway, rescuing yeast Mot1-301 growth | S. cerevisiae Mot1-301 growth rescue, ATP luminescence, 38.5C; percent above DMSO median, 100 means doubled | growth rescue, % at 18.8 µM | actives 1% (n = 320,000) | AID 2716;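 active = every valid replicate shows activation above 250% relative to neutral control wells; inactive = the rest, any valid replicate at or below 250%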;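 note: OY570 slx delta 5 strain wells were the positive control but not used for scaling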
* marks the source's active call; other numbers are inactive results. In the library only some 1.4% were active in any assay of this set; here they are far more common.

Results for COc1cc(NC(=O)COc2cc3oc(=O)cc(C)c3cc2Cl)cc(OC)c1OC ?
T cell HTS: 338.3; GASC-1 inh: -5.6; HIF activator: -0.4; SUMO Mot1 rescue: -3.1

Results for COc1cccc(/C=N/Nc2nc3ccccc3[nH]2)c1OC ?
T cell HTS: 388.6; GASC-1 inh: -3.3; HIF activator: 4.6; SUMO Mot1 rescue: -17.8

Results for CCCCN(C(=O)COC(=O)COc1c(C)cc(C)cc1C)c1c(N)n(CCC)c(=O)[nH]c1=O ?
T cell HTS: 382.7; GASC-1 inh: 6.9; HIF activator: -1.0; SUMO Mot1 rescue: 286.5*

What do the screens show for `COC(=O)c1cn(C(=O)c2cc(Cl)ccc2Cl)c2ccccc12`?
T cell HTS: 194.5; GASC-1 inh: 31.4; HIF activator: 0.0; SUMO Mot1 rescue: -4.5

Results for CC1=NN(CCc2ccccn2)C(=O)CC1 ?
T cell HTS: 115.2; GASC-1 inh: 1.1; HIF activator: -0.1; SUMO Mot1 rescue: -6.6

How did COc1ccc(NC(=O)C2CC(=O)OC23CCCCC3)cc1 (centres undefined) do in these assays?
T cell HTS: 596.5; GASC-1 inh: 13.5; HIF activator: -0.8; SUMO Mot1 rescue: -4.9

What do the screens show for `CCOc1ccc2c(c1)c1nnc(SCC3CCCO3)nc1n2C` (centres undefined)?
T cell HTS: 372.6; GASC-1 inh: -1.7; HIF activator: 93.1*; SUMO Mot1 rescue: 0.1

How did COc1cc(OC)cc(C(=O)N2CCN(S(=O)(=O)c3ccc(Cl)s3)CC2)c1 do in these assays?
T cell HTS: 377.6; GASC-1 inh: -5.7; SUMO Mot1 rescue: 126.7

How did Clc1ccc(-n2nnnc2Sc2ncnc3sccc23)cc1 do in these assays?
T cell HTS: 480.0; GASC-1 inh: 9.9; HIF activator: 0.8; SUMO Mot1 rescue: 577.9*

Results for COc1ccc(CNCCNC(=O)c2cccs2)c(OC)c1OC ?
T cell HTS: 636.6; GASC-1 inh: 4.0; HIF activator: -1.5; SUMO Mot1 rescue: -18.7

How did CCOc1ccc(S(=O)(=O)NCCC(=O)N(C)CC(=O)Nc2ccc(N3CCOCC3)cc2)cc1 do in these assays?
T cell HTS: 270.6; GASC-1 inh: -3.2; HIF activator: -0.6; SUMO Mot1 rescue: 6.2

Results for CCOc1ccc(S(=O)(=O)NCCCn2ccnc2)cc1 ?
T cell HTS: 271.9; GASC-1 inh: -6.3; HIF activator: -0.5; SUMO Mot1 rescue: -11.1

Results for CCN(C(=O)c1cc2c(=O)[nH]c3ccc(C)cc3c2s1)c1cccc(C)c1 ?
T cell HTS: 0.0*; GASC-1 inh: 0.6; HIF activator: 0.0; SUMO Mot1 rescue: -20.2

Results for NC(=O)N/N=C/c1coc2ccc3ccccc3c2c1=O ?
T cell HTS: 428.1; GASC-1 inh: -6.6; HIF activator: 0.2; SUMO Mot1 rescue: 334.2*

How did Cc1ccc(C(=O)NCCNC(=O)COc2ccc(C)c(C)c2)cn1 do in these assays?
T cell HTS: 734.9; GASC-1 inh: -1.7; HIF activator: 0.3; SUMO Mot1 rescue: -10.2

How did CC(O/N=C(\N)c1ccccc1)C(=O)Nc1cccc(C(F)(F)F)c1 (centres undefined) do in these assays?
T cell HTS: 241.2; GASC-1 inh: -5.5; SUMO Mot1 rescue: -5.8

How did Cc1ccc(C(=O)N/N=C/c2cccc(OC(=O)/C=C/c3ccco3)c2)cn1 do in these assays?
T cell HTS: 198.4; GASC-1 inh: 3.9; HIF activator: 1.0; SUMO Mot1 rescue: -21.3

How did C/C(=N\NC(=O)C1CC1)c1ccccc1O do in these assays?
T cell HTS: 200.7; GASC-1 inh: -4.3; HIF activator: -0.1; SUMO Mot1 rescue: 640.1*

Results for NC(=O)Nn1c(CCC(=O)O)ccc1-c1ccc(F)cc1 ?
T cell HTS: 523.9; GASC-1 inh: 11.5; HIF activator: -0.2; SUMO Mot1 rescue: 349.2*

What do the screens show for `Cc1cccc(NC(=O)COc2cccc3c2CCN(C)C3=O)c1C`?
T cell HTS: 237.1; GASC-1 inh: 12.1; HIF activator: 9.8*; SUMO Mot1 rescue: 11.8

Results for CC(=O)c1c(O)c2ccccc2n(Cc2ccccc2)c1=O ?
T cell HTS: 58.5*; GASC-1 inh: 27.9; HIF activator: -0.3; SUMO Mot1 rescue: -21.0

Results for CCc1ccccc1-n1nnnc1SCC(=O)Nc1ccc(N2CCN(C)CC2)cc1 ?
T cell HTS: 690.9; GASC-1 inh: 8.3; HIF activator: -0.1; SUMO Mot1 rescue: -11.5

How did Cc1ccc(-c2cc(C(=O)N3CCCCCC3)no2)cc1 do in these assays?
T cell HTS: 220.2; GASC-1 inh: -39.3; HIF activator: 12.4*; SUMO Mot1 rescue: -1.8

What do the screens show for `O=C(O)c1cc(=O)c2ccccc2o1`?
T cell HTS: 283.3; GASC-1 inh: -0.7; HIF activator: 0.3; SUMO Mot1 rescue: -3.9

Screening data: PubChem BioAssay, several laboratories
